Active and inactive are the calls of the source. No cut-off for these calls is given here.
Legend:
[1] = target: T1, Peroxisome proliferator-activated receptor gamma (Homo sapiens) (UniProt P37231); experiment: Antagonist activity at PPARgamma expressed in HEK293A cells co-expressing GAL4 after 16 to 18 hrs by luciferase reporter gene assay; format: functional, cell-based; details: HEK293-A
T1 sequence (whole entry): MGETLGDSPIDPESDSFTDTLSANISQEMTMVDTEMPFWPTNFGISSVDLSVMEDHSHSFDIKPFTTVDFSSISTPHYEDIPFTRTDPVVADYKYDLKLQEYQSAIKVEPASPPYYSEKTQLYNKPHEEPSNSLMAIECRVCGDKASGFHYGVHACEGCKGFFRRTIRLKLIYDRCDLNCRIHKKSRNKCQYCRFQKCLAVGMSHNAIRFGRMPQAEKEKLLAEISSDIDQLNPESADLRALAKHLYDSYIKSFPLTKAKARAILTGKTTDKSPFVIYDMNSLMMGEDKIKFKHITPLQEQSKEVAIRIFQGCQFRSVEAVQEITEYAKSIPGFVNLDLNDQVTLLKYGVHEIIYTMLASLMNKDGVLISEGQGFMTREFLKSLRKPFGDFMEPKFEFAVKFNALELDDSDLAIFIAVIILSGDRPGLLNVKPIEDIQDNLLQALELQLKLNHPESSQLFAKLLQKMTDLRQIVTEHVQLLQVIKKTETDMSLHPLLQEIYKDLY

[2] = target: T2, Peroxisome proliferator-activated receptor alpha (Homo sapiens) (UniProt Q07869); experiment: Transactivation of PPARalpha expressed in HEK293A cells co-expressing GAL4 at 1 to 150 uM after 16 to 18 hrs by luciferase reporter gene assay; format: cell-based; details: HEK293-A
T2 sequence (whole entry): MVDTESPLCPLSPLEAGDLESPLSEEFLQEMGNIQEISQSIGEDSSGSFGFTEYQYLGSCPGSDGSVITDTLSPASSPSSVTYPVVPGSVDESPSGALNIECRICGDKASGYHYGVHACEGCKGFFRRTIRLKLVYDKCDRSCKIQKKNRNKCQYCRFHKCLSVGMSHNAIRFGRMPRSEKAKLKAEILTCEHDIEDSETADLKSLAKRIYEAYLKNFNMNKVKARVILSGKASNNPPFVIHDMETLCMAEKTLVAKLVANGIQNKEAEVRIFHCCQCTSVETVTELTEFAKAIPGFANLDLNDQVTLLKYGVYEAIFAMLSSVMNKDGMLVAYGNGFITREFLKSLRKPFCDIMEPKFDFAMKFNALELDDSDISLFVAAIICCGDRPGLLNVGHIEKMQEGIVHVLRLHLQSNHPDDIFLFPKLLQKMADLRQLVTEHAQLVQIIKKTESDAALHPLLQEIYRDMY
Outline: (§1)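 HEK293A cells cultured to 70–80% confluency, moved to serum-free medium, then calcium-phosphate co-transfected with GAL4–PPARα, luciferase reporter, renilla and pGEM plasmids. Compounds added 6 h after transfection and run in agonist mode. Firefly luciferase activity measured after 16–18 h. Five concentrations from 1 to 150 µM, at least three separate experiments, EC50 ± SEM.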

[3] = target: T2, Peroxisome proliferator-activated receptor alpha (Homo sapiens); experiment: Binding affinity to PPARalpha LBD at 100 uM after 2 hrs by TR-FRET analysis
Outline: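 After 2 h incubation, excitation at 340 nm and emission at 520 and 495 nm. The 520/495 ratio is normalized to clofibric acid as 100%.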

[4] = target: T3, Peroxisome proliferator-activated receptor alpha (Homo sapiens, UniProt Q07869); experiment: (§2) Antagonist activity at PPARalpha expressed in HEK293 cells co-expressing GAL4 assessed as inhibition of GW7647-induced transactivation activity after 16 to 18 hrs by luciferase reporter gene assay; format: functional, cell-based
T3 sequence (Q07869 whole entry): T2 sequence (whole entry)
Outline: (§3)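 GAL4–PPARα chimera in HEK293A cells grown to 70–80% confluency over 16 h, then switched to serum-free medium. Cells co-transfected by calcium phosphate with reporter, renilla, pGEM and receptor plasmids. […] Firefly luciferase read after 16–18 h. Five concentrations, 1–150 µM, at least three separate experiments, IC50 ± SEM.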

[5] = target: T2, Peroxisome proliferator-activated receptor alpha (Homo sapiens); experiment: Transactivation of PPARalpha expressed in HEK293A cells co-expressing GAL4 at 150 uM after 16 to 18 hrs by luciferase reporter gene assay relative to control; format: cell-based; details: HEK293-A
Outline: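 Single-concentration agonist-mode transactivation: GAL4–PPARα or GAL4–PPARγ chimera, calcium-phosphate transfected into HEK293A cells with reporter, renilla and pGEM plasmids. […] Firefly luciferase read after 16–18 h. Values are ± SEM.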

[6] = target: T3, Peroxisome proliferator-activated receptor alpha; experiment: Binding affinity to PPARalpha LBD after 2 hrs by TR-FRET analysis
Outline: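 TR-FRET competitive binding to PPARα LBD. Five concentrations, three independent experiments. After 2 h incubation, excitation at 340 nm, emission at 520 nm (fluorescein acceptor) and 495 nm (terbium donor). Ratio 520/495 used to derive IC50.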

[7] = target: T2, Peroxisome proliferator-activated receptor alpha (Homo sapiens); experiment: Antagonist activity at PPARalpha expressed in HEK293A cells co-expressing GAL4 assessed as inhibition of GW7647-induced transactivation activity at 1 to 150 uM after 16 to 18 hrs by luciferase reporter gene assay; format: functional, cell-based; details: HEK293-A; outline: as §3
[8] = target: T1, Peroxisome proliferator-activated receptor gamma (Homo sapiens); experiment: Transactivation of PPARgamma expressed in HEK293A cells co-expressing GAL4 at the concentration corresponding to IC50 or EC50 on PPARalpha after 16 to 18 hrs by luciferase reporter gene assay; details: HEK293-A
[9] = target: T3, Peroxisome proliferator-activated receptor alpha; experiment: Transactivation of PPARalpha expressed in HEK293A cells co-expressing GAL4 after 16 to 18 hrs by luciferase reporter gene assay; format: cell-based, HEK293-A; outline: as §1
[10] = target: T2, Peroxisome proliferator-activated receptor alpha (Homo sapiens); experiment: as §2; format: functional, cell-based; outline: as §3

inhibition [1] | Activity [2] | Activity [3] | IC50 [4] [nM] | fold change (FC) [5] | IC50 [6] [nM] | inhibition [7] | Activity [8] | EC50 [9] [nM] | inhibition [10] | SMILES
Active | inactive | Active | 5100 | 0.04 | – | – | – | – | – | CCCCCCC(Sc1nc2cc(Cl)ccc2s1)C(=O)NS(C)(=O)=O (stereo unspecified)
Active | inactive | 95.3% | 900 | 0.07 | 950 | – | – | – | – | CS(=O)(=O)NC(=O)C(Sc1nc2cc(Cl)ccc2s1)c1ccccc1 (stereo unspecified)
– | – | 121% | – | 1.7 | – | inactive | Active | 10700 | – | CC(C)(Oc1ccc(Cl)cc1)C(=O)NS(C)(=O)=O
– | – | 118% | – | 1.55 | – | inactive | Active | 7100 | – | Cc1ccc(C)c(OCCCC(C)(C)C(=O)NS(C)(=O)=O)c1
– | – | Active | – | 1.84 | – | inactive | Active | 1590 | – | CCOc1ccc2nc(SC(C)C(=O)NS(C)(=O)=O)sc2c1 (stereo unspecified)
– | inactive | 137% | 8870 | 0.36 | 480 | – | Active | – | – | CCCC(Sc1nc2ccc(OCC)cc2s1)C(=O)NS(C)(=O)=O (stereo unspecified)
– | inactive | 117% | 800 | 0.08 | 600 | – | – | – | Dose-dependent effect | CCCCC(Sc1nc2cc(Cl)ccc2s1)C(=O)NS(C)(=O)=O (stereo unspecified)
– | – | – | – | 1.6 | – | inactive | – | – | – | CC(C)(Oc1ccc(Cl)cc1)C(=O)O
– | inactive | Active | 46500 | 0.47 | – | – | Active | – | – | CC(C)C(Sc1nc2cc(Cl)ccc2s1)C(=O)NS(C)(=O)=O (stereo unspecified)
– | inactive | 80.9% | 600 | 0.28 | 890 | – | Active | – | – | CCCC(Sc1nc2cc(Cl)ccc2s1)C(=O)NS(C)(=O)=O (stereo unspecified)
– | inactive | Active | 68500 | 0.44 | – | – | Active | – | Dose-dependent effect | CC(C)(Oc1ccc(CCNC(=O)c2ccc(Cl)cc2)cc1)C(=O)NS(C)(=O)=O
– | inactive | 128% | – | 1.1 | – | inactive | – | – | – | CC(C)(Oc1ccc(C(=O)c2ccc(Cl)cc2)cc1)C(=O)NS(C)(=O)=O

Source: ChEMBL document CHEMBL2150861, “Fibrate-derived N-(methylsulfonyl)amides with antagonistic properties on PPARα” (Eur J Med Chem, 2012)
